Common to all, as to assay type: cell-based
Data set [1] can be described thus: Cytotoxicity against mouse BMDC cells up to 10 uM after overnight incubation by MTT assay. Summed up: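 BMDC (10^5/well) incubated 18 h with graded concentrations alongside 0.5% DMSO vehicle and MPLA 1 μg/mL; cells lysed after overnight MTT incubation, absorbance 570 nm minus 650 nm reference. Triplicates, mean ± SEM, two independent experiments.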
Data set [2] concerns the target T1, Toll-like receptor 4 (Mus musculus) (UniProt Q9QUK6).
T1 sequence (whole entry): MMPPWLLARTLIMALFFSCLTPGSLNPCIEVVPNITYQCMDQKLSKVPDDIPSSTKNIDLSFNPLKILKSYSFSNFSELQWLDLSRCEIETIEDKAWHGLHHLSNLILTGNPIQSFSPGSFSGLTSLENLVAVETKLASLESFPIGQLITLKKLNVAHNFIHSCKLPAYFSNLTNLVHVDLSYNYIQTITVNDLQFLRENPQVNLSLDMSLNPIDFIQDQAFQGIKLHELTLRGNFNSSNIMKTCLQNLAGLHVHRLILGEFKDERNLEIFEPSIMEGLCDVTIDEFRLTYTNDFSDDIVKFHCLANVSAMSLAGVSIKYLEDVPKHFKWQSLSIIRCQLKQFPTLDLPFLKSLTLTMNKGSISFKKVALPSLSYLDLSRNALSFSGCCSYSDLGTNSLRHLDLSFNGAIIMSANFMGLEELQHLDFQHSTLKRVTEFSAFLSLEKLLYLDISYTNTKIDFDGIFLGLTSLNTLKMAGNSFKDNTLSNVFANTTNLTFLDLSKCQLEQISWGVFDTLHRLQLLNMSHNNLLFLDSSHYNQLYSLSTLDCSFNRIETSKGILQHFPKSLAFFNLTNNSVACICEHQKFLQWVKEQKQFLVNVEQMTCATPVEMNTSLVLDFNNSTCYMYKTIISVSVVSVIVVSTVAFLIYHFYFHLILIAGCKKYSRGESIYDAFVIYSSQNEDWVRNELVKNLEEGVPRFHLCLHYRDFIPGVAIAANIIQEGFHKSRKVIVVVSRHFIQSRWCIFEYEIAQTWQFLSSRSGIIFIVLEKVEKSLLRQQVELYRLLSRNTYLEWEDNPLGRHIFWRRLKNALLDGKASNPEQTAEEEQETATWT
The data set can be described thus: Activation of mouse TLR4 transfected in HEK293 cells after 18 hrs by SEAP assay relative to N-cyclohexyl-2-(4-oxo-3-phenyl-4,5-dihydro-3H-pyrimido[5,4-b]indol-2-ylthio)acetamide. Summed up:
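Mouse TLR4 HEK-Blue cells (2.5 × 10^4/well) given titrated doses 312 nM–10 μM for 18 h, 0.5% DMSO vehicle; SEAP at 630 nm. Percent-activity curves, AUC by trapezoid method, normalized to reference hit set at 100. LPS 10 ng/mL control.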

Data set [3] concerns the target Toll-like receptor 4 (Homo sapiens) (UniProt O00206). The data set can be described thus: Activation of TLR4 in human PBMC cells assessed as AUC of IL8 release at 10 uM after 18 hrs by ELISA relative to N-cyclohexyl-2-(4-oxo-3-phenyl-4,5-dihydro-3H-pyrimido[5,4-b]indol-2-ylthio)acetamide. In a few lines: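 Human PBMC from buffy coats, 1 × 10^6/mL in complete RPMI, 18 h at 37 °C, 5% CO2 with compound at 10 μM; IL-8 in supernatant by ELISA, normalized to reference hit set at 100. LPS 10 ng/mL positive control.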

The target is the same in data set [4]. The data set can be described thus: Activation of human TLR4 transfected in HEK293 cells after 18 hrs by SEAP assay relative to N-cyclohexyl-2-(4-oxo-3-phenyl-4,5-dihydro-3H-pyrimido[5,4-b]indol-2-ylthio)acetamide. Details: concentration or dose not given beside the values. In a few lines:
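Human TLR4 HEK-Blue cells (2.5 × 10^4/well) given compound at 10 μM for 18 h, 0.5% DMSO vehicle; SEAP in supernatant read at 630 nm, normalized to reference hit set at 100. LPS 10 ng/mL positive control.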

Data set [5] concerns the target T1, Toll-like receptor 4 (Mus musculus). The experiment in a line: Activation of TLR4 in C57BL/6 mouse BMDC cells assessed as AUC of IL6 release after 18 hrs by ELISA relative to N-cyclohexyl-2-(4-oxo-3-phenyl-4,5-dihydro-3H-pyrimido[5,4-b]indol-2-ylthio)acetamide. Summed up:
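C57BL/6 bone marrow DC, 10^5 cells/well in RPMI-10% FCS, 18 h at 37 °C with titrated doses 312 nM–10 μM; supernatant IL-6 by ELISA. Each curve converted to percent activity (background subtracted, plate-adjusted), AUC by trapezoid method, normalized to reference hit set at 100 per experiment. LPS 10 ng/mL positive control; 0.5% DMSO vehicle.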

Data set [6] has the same target. The data set can be described thus: Activation of TLR4 in C57BL/6 mouse BMDC cells assessed as AUC of IP10 release at 5 uM after 18 hrs by ELISA relative to N-cyclohexyl-2-(4-oxo-3-phenyl-4,5-dihydro-3H-pyrimido[5,4-b]indol-2-ylthio)acetamide.

Chain of Toll-like receptor 4 (Homo sapiens) (O00206 whole entry): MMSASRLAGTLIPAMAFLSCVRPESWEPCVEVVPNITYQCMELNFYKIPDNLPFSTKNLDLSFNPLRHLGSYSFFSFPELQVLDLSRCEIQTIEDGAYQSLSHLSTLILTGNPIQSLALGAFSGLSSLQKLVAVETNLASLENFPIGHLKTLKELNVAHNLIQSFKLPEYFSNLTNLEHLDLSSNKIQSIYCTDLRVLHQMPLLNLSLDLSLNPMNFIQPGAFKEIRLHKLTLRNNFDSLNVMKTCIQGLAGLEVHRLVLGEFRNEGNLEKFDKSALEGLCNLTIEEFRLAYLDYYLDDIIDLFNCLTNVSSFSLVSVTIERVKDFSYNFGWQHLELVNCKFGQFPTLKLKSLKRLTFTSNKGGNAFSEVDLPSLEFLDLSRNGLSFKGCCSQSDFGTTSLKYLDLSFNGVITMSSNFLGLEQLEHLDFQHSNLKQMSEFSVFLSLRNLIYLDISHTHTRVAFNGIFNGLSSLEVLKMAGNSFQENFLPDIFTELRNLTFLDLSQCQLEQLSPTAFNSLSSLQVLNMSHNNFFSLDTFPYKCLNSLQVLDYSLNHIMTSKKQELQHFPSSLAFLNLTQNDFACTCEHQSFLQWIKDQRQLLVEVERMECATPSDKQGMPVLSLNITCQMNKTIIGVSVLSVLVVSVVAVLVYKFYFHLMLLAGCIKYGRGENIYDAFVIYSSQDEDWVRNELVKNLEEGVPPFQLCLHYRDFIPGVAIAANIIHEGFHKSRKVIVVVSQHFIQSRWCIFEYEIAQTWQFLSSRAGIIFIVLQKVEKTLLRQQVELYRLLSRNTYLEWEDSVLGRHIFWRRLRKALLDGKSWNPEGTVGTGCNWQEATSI

For the molecule `CCCn1c2ccccc2c2nc(SCC(=O)NC3CCCCC3)n(-c3ccccc3)c(=O)c21`, the Activity entry in data set [1] is “Non-toxic”.

Take `N#CCn1c2ccccc2c2nc(SCC(=O)NC3CCCCC3)n(-c3ccccc3)c(=O)c21`: the Activity was 55% in data set [2]; 30% in data set [3]; 19% in data set [4]; 98% in data set [5]; “Non-toxic” in data set [1]; 64% in data set [6].

As for `CN(C(=O)CSc1nc2c3ccccc3n(C)c2c(=O)n1-c1ccccc1)C1CCCCC1`, the Activity in data set [2] was 1%; in data set [3], 5%; in data set [4] it was less than 1%; in data set [5], less than 1%; in data set [6], less than 1%.

Turning to `O=C(CSc1nc2c([nH]c3ccccc32)c(=O)n1-c1ccccc1)Nc1cccc(F)c1`, the Activity in data set [2] is 11%; in data set [3], 13%; in data set [4] it was 39%; in data set [5] it was 14%; in data set [6] it was 45%.

Turning to `Cn1c2ccccc2c2nc(SCC(=O)NC3CCCCC3)n(-c3ccccc3)c(=O)c21`, the Activity was 100% in data set [2]; 79% in data set [3]; 92% in data set [4]; 101% in data set [5]; “Non-toxic” in data set [1]; 99% in data set [6].

As to `CCCCCNC(=O)CSc1nc2c([nH]c3ccccc32)c(=O)n1-c1ccccc1`, the Activity in data set [2] came to 42%; in data set [3] it was 25%; in data set [4], 23%; in data set [5] it was 40%; in data set [6] it was 40%.

Turning to `CC(C)CCNC(=O)CSc1nc2c([nH]c3ccccc32)c(=O)n1-c1ccccc1`, the Activity turned out to be 56% in data set [2]; 53% in data set [3]; 38% in data set [4]; 61% in data set [5]; 62% in data set [6].

For the molecule `O=C(CSc1nc2c([nH]c3ccccc32)c(=O)n1-c1ccccc1)Nc1ccccc1F`, the Activity in data set [2] stood at 43%; in data set [3], 61%; in data set [4], 71%; in data set [5] it was 36%; in data set [6] it was 54%.

On to `CCCCCCCC/C=C\CCCCCCCC(=O)OC[C@H](COP(=O)(O)OCCNC(=O)CSc1nc2c([nH]c3ccccc32)c(=O)n1-c1ccccc1)OC(=O)CCCCCCC/C=C\CCCCCCCC`, for which the Activity in data set [2], in data set [3], in data set [4], in data set [5] and in data set [6] was less than 1% in each case.

For the molecule `CCC(CC)NC(=O)CSc1nc2c([nH]c3ccccc32)c(=O)n1-c1ccccc1`, the Activity in data set [2] was 8%; in data set [3], less than 1%; in data set [4], 11%; in data set [5], less than 10%; in data set [6], 26%.

Turning to `O=C(CSc1nc2c([nH]c3ccccc32)c(=O)n1-c1ccccc1)Nc1ccccc1`, the Activity in data set [2] turned out to be 21%; in data set [3] it was 15%; in data set [4] it was 31%; in data set [5], 11%; in data set [6], 44%.

Take `O=C(CSc1nc2c([nH]c3ccccc32)c(=O)n1-c1ccccc1)NC1CCCC1`: the Activity amounted to 28% in data set [2]; 5% in data set [3]; 23% in data set [4]; 53% in data set [5]; 52% in data set [6].

As to `CCCCNC(=O)CSc1nc2c([nH]c3ccccc32)c(=O)n1-c1ccccc1`, the Activity in data set [2] turned out to be 31%; in data set [3] it was 29%; in data set [4], 32%; in data set [5] it was 49%; in data set [6] it was 61%.

Regarding `CC(C)(C)NC(=O)CSc1nc2c([nH]c3ccccc32)c(=O)n1-c1ccccc1`, the Activity in data set [2] is less than 1%; in data set [3], 5%; in data set [4], 6%; in data set [5], less than 1%; in data set [6], less than 1%.

For the molecule `O=C(CSc1nc2c([nH]c3ccccc32)c(=O)n1-c1ccccc1)NC1CCCCCCC1`, the Activity is 95% in data set [2]; 73% in data set [3]; 64% in data set [4]; 114% in data set [5]; 98% in data set [6].
